NSD2 HMT inh: NSD2 histone methyltransferase inhibitors, primary screen, biochemical, AlphaScreen, single concentration, set 2; Histone-lysine N-methyltransferase NSD2 (Homo sapiens), O96028; NSD2 peptide methylation, 120 min; inhibition, % at 12.5 µM; 0.54% of 310,000 active; AID 743445, 2014; in the data active means inhibition above about 50%
SUMO HTRF inh: inhibitors of in vitro SUMOylation cascade, primary screen, biochemical, HTRF, uHTS; 0.36% of 290,000 active; inhibition, % at 35 µM; HTRF SUMOylation assay, SAE1/SAE2 + UBC9; in the data active means inhibition above about 50%, passing the limit was not always enough
Target sequence (P63279 whole entry, looked up): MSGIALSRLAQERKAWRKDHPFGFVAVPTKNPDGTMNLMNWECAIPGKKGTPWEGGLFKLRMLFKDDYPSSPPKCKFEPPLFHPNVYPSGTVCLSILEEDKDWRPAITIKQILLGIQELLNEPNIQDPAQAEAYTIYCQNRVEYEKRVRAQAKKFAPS
TDP2 absorb: human TDP2 enzyme inhibitors, primary screen, biochemical, epi absorbance, recombinant enzyme; inhibition, % at 12.8 µM; 0.34% of 370,000 active; Tyrosyl-DNA phosphodiesterase 2 (Homo sapiens), O95551; T5PNP hydrolysis, p-nitrophenol absorbance 415 nm;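 active means inhibition above the mean of all tested compounds plus 3 SD, set per campaign, cut at about 25% in these data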
Target sequence (O95551 whole entry, looked up): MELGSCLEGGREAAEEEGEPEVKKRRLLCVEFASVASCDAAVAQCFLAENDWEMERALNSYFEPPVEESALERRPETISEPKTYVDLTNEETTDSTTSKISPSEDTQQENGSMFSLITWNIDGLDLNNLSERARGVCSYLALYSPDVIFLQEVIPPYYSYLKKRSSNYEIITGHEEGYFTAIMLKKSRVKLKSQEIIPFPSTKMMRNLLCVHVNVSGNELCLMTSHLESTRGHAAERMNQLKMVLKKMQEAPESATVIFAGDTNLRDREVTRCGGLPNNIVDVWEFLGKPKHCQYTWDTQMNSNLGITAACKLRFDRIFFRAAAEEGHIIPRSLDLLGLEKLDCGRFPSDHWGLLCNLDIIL
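Read-out basis: percent inhibition. System: recombinant human TDP2. Buffer or medium: Mg2+-containing Tris-HCl buffer, pH 7.5. Repeats: single replicate. Timing: reaction 2 h, 37 °C. Benchmarks: high control without enzyme, low control DMSO plus TDP2. Probe or stimulus: 5 mM T5PNP. Doses: 12.8 µM only. Measured by: epi absorbance of p-nitrophenol freed from T5PNP by hydrolysis.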
CTSL1 counter: Fasciola hepatica cathepsin L1 inhibitors, primary screen, counter-screen for PFM18AAP inhibitor project, biochemical, QFRET, fluorogenic peptide substrate | recombinant F. hepatica cathepsin L1, Z-Leu-Arg-MCA fluorescence | inhibition, % at 5.96 µM | 0.49% of 300,000 active | AID 1906, 2009;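 active means inhibition above the mean of all tested compounds plus 3 SD, set per screening campaign, cut at about 17% in these data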
Alpha artifact: AlphaScreen signal interference with preloaded methylated product, dose response, artefact control for NSD2 inhibitor project, biochemical, cherry-picked samples; shares compounds with NSD2 HMT inh; AlphaScreen artifact counterscreen, preloaded methylated H4 peptide; AC35, µM (series often up to 10 µM); 9.4% of 1,500 active; call rule not given here
Hits are given with their value; - = inactive; . = no result shown; + = active, no number. In the library only some 1.2% were active in any assay of this set; here they are far more common.

SMILES	NSD2 HMT inh	SUMO HTRF inh	TDP2 absorb	CTSL1 counter	Alpha artifact
COc1cccc(NC(=O)c2ccc3c(c2)OCCO3)c1	113	-	-	.	-
CCCCN(C=O)c1c(CC)nc2c(OCc3ccc(Cl)cc3Cl)cccn12	-	.	-	.	.
O=C(Nc1ccc(Cl)c(C(=O)N2CCOCC2)c1)c1ccccc1	-	-	-	-	.
O=C(O)CC(C(=O)O)N1C(=O)/C(=C/C=C/c2ccco2)SC1=S (configuration not stated)	+	.	-	-	-
O=C(c1ccc(S(=O)(=O)N2CCOCC2)cc1)N(c1ccccc1)C1C=CS(=O)(=O)C1 (configuration not stated)	-	-	.	-	.
COCCCNC1=C(Cl)C(=O)c2ccccc2C1=O	68	-	-	-	-
O=C(Nc1ccc(S(=O)(=O)Nc2ncccn2)cc1)C1CC(=O)N(c2ccc(Cl)cc2)C1 (configuration not stated)	76	-	-	-	-
O=C(CN(C(=O)c1csnn1)c1ccc(F)c(Cl)c1)NC1CCCCC1	87.6	-	-	-	-
O=C(Cn1nnc(-c2ccc(Cl)cc2)n1)NCc1ccco1	-	-	-	-	.
Cn1c(CNC(=O)CCNC(=O)c2cccc(Cl)c2)cc(=O)n(C)c1=O	-	-	-	-	.
O=C(/C=C/c1ccccc1)NCc1cccnc1	-	-	-	-	.
Nc1c(/C=C2/C=CC(=O)C(O)=C2)c(=O)nc2sc(CC(=O)N3CCOCC3)nn12	114	.	-	.	3.6µM
CCC(C(=O)Nc1ccccc1N1CCCC1)c1cccc(Cl)c1 (configuration not stated)	.	.	-	.	.
CCN1CCCC1CNC(=O)c1ccc2c(c1)N(Cc1cccc(Cl)c1)C(=O)c1ccccc1S2(=O)=O (configuration not stated)	58.3	-	-	-	-
Cc1cc(=O)[nH]c(COc2ccccc2)n1	54.7	-	-	-	-
NS(=O)(=O)c1ccc(N/N=C/c2ccncc2)cc1	127.9	-	-	-	-
O=c1[nH]n2c(=O)c3c([nH]c2c1N=Nc1cccc(C(F)(F)F)c1)CCCC3	125	-	-	-	-
COc1ccc(NC(=O)CN2CCCC2)cc1	-	-	-	-	.
O=S(=O)(c1ccc(-c2nnco2)cc1)N1CCCCC1	93	-	-	-	-
Cc1ccc(Nc2nc(-c3ccc(O)c(O)c3)cs2)nc1	88	-	-	.	-
COc1cc(OC)nc(NC2OC(=O)c3ccccc32)n1 (configuration not stated)	104	-	-	-	-
Cc1cc(Nc2ccccc2C(=O)O)n2ncnc2n1	-	.	-	.	.
COc1cc(OC)c(/C=N/n2c(C)nnc2C)c(OC)c1	-	-	-	-	.
CNC[C@H]1Oc2cc(Br)ccc2S(=O)(=O)N([C@@H](C)CO)C[C@@H]1C	.	.	-	.	.
O=C(CN1CCOCCOCCOCC1)Nc1ccccc1	-	-	-	-	.
SMILES	NSD2 HMT inh	SUMO HTRF inh	TDP2 absorb	CTSL1 counter	Alpha artifact
CN(C)CCNc1ncnc2oc(-c3ccccc3)c(-c3ccccc3)c12	50.9	-	-	.	-
Cc1cc(O)c2c(c1)CC1C3CCC4CC(=O)CCC4(C)C3CC(=O)C21C (configuration not stated)	-	.	-	.	.
Cc1cccc(/C=C\c2nc3ccccc3c(=O)[nH]2)c1	-	-	-	-	.
O=C(O)c1ccc(NC2=C(Cl)C(=O)c3ccccc3C2=O)cc1	.	-	-	-	.
CCN(CC)CCCN(Cc1cc2cc3c(cc2[nH]c1=O)OCCO3)C(=O)Nc1ccccc1	92.9	-	-	-	-
Cc1nc2oc3c(NCC4CCCO4)ncnc3c2c2c1COC(C)(C)C2 (configuration not stated)	-	-	-	-	.
O=C(CN1CCOCCOCCN(CC(=O)Nc2ccccc2)CCOCC1)Nc1ccccc1	166	-	-	-	-
CC1(C)Cc2c(c(-c3ccccc3)[nH]c(=O)c2C#N)CS1	-	-	-	-	.
Cc1cccn2c(=O)c3cc(C(=O)NCCCn4ccnc4)n(C)c3nc12	117.7	-	-	-	-
Cc1sc2nc[nH]c(=S)c2c1-c1ccccc1	86.0	-	-	-	-
O=S(=O)(Nc1ccc(C(O)(C(F)(F)F)C(F)(F)F)cc1)c1ccc(-c2ccccc2)s1	-	.	.	.	.
COc1ccc(-n2nc(C(=O)NCc3ccco3)c3c4ccccc4n(C)c3c2=O)cc1	-	-	-	-	.
OCCNC(=S)Nc1ccc2nsnc2c1	96	-	-	112	-
CCC(=O)N1CCN(c2ccc(Cl)cc2NC(=O)c2ccc(Br)o2)CC1	119	.	-	-	-
O=C(O)CCCN1C(=O)/C(=C/C=C/c2ccco2)SC1=S	110	-	-	-	-
NC(=O)CC(NC(=O)c1ccc(Br)cc1)c1ccc(N2CCCCCC2)c([N+](=O)[O-])c1 (configuration not stated)	.	-	-	-	.
Cc1c(N=CC=Nc2c(C)n(C)n(-c3ccccc3)c2=O)c(=O)n(-c2ccccc2)n1C	.	-	.	.	.
COc1ccc(OC)c(C(=O)Nc2c(O)ccc3ccccc23)c1	52	.	-	-	-
CCCN(CC(=O)NC(=O)NCc1ccccc1)CC(=O)Nc1ccc(F)c(F)c1F	-	.	-	.	.
COc1ccc2nc(-c3ccccc3)cc(OC)c2c1	-	-	-	-	.
COc1ccc2nc3cccc(OC)c3nc2c1	101.2	-	-	19.1	-
Cc1ccc(OCCCC(=O)Nc2ccccc2C(F)(F)F)cc1	54.2	-	-	-	-
COc1ccc2c3c(cccc13)N(C)N=C2C	72	-	-	-	-
O=C1C(NS(=O)(=O)c2ccc(Br)cc2)=C(N2CCCCC2)C(=O)c2ccccc21	57.8	-	-	-	2.35µM
COC(=O)C(Cc1cccc(C)n1)(c1ccccc1)c1ccccc1	-	-	-	.	.
CCC(C)c1ccccc1N1CC(C(=O)N(C)CC(=O)Nc2cccc(F)c2)CC1=O (configuration not stated)	-	.	-	-	.
O=C(NCCN1CCOCC1)NC1(C(F)(F)F)Oc2ccccc2O1	55	-	-	-	-
COC(=O)COc1cccc(-n2cnnn2)c1	.	-	-	-	.
Cn1ncc(Cl)c1C(=O)Nc1cc(C(F)(F)F)ccc1F	127.4	-	-	-	-
